Reference: ChEMBL document CHEMBL3797143, “Novel S1P1 receptor agonists - Part 5: From amino-to alkoxy-pyridines” (Eur J Med Chem, 2016)

Legend:
[1] = Plasma concentration in Wistar rat at 10 mg/kg administered via oral gavage measured after 144 hrs by LC-MS/MS analysis; format: ADME, organism-based
In short: (§1)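 Male Wistar rats received 10 mg/kg orally by gavage. Blood was drawn at the listed times into EDTA tubes, and plasma was prepared by centrifugation at 3000 g for 10 min at 4 °C. Limit of quantification 3 nM.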

Rattus norvegicus [2] = experiment: Time duration of maximum lymphocyte count reduction in Wistar rat at 10 mg/kg administered via oral gavage; format: functional
In short: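 Duration of action is the latest sampling time at which maximal lymphocyte-count reduction was still seen. Male Wistar rats received 10 mg/kg orally, and blood lymphocytes were counted before dosing and at 3, 6 and 24 h (later times in some cases). Mean of 6-8 animals.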

[3] = Half life in Wistar rat at 10 mg/kg administered via oral gavage by LC-MS/MS analysis; format: ADME, organism-based; details: in vivo
In short: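 Oral half-life was calculated from plasma concentrations measured in the lymphocyte-count study, in which male Wistar rats received 10 mg/kg orally. Plasma was prepared from EDTA blood by centrifugation at 3000 g for 10 min at 4 °C.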

[4] = Phototoxicity in Balb/c mouse 3T3 clone A31 cells assessed as AUC of UV spectra between 310 and 350 nm normalized to compound concentration at 0.05 to 100 uM preincubated for 1 hr followed by UVA irradiation measured after 24 hrs by neutral red uptake assay relative to control; format: functional
[5] = Phototoxicity in Balb/c mouse 3T3 clone A31 cells assessed as inhibition of cell viability measured as photo irritancy factor at 0.05 to 100 uM preincubated for 1 hr followed by UVA irradiation measured after 24 hrs by neutral red uptake assay relative to control; format: functional
[6] = biological target: Sphingosine 1-phosphate receptor 3 (Homo sapiens, UniProt Q99500); experiment: Agonist activity at human recombinant S1PR3 expressed in CHO cell membranes incubated for 30 mins by [35S]GTPgammaS binding assay in presence of GDP; format: functional
Sphingosine 1-phosphate receptor 3, sequence (Q99500 whole entry): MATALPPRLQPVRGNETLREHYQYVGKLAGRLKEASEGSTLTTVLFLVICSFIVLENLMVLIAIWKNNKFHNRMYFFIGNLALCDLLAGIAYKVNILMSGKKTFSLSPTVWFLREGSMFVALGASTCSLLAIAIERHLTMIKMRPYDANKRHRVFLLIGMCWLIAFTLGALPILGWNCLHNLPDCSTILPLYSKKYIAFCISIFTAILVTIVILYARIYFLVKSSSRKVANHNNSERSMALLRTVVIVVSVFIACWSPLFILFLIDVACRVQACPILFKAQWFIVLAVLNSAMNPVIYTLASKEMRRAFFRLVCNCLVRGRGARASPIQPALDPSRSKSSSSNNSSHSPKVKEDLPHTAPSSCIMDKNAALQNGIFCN
In short: (§2)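 Membranes from CHO cells expressing recombinant human S1P1 or S1P3. Compounds were preincubated with membranes for 30 min at room temperature. Reaction stopped by filtration, membrane-bound 35S-GTPγS counted. Geometric mean of ≥3 independent runs.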

Rattus norvegicus [7] = experiment: Decrease in peripheral blood lymphocyte count in Wistar rat at 10 mg/kg administered via oral gavage measured after 3 hrs; format: functional; design: scale not given: the % may be the effect or the level left
In short: (§3)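 Male Wistar rats (RccHan:WIST) were given 10 mg/kg orally by gavage in vehicle containing 5% DMSO. Blood drawn by sublingual vein puncture under isoflurane before dosing and at the listed times after dosing. Lymphocytes counted on a haematology analyser. Results are % change from baseline, mean of 6-8 animals.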

Rattus norvegicus [8] = experiment: Decrease in peripheral blood lymphocyte count in Wistar rat at 10 mg/kg administered via oral gavage measured after 6 hrs; format: functional; design: scale not given: the % may be the effect or the level left; in short: as §3
Rattus norvegicus [9] = experiment: Decrease in peripheral blood lymphocyte count in Wistar rat at 10 mg/kg administered via oral gavage measured after 24 hrs; format: functional; design: scale not given: the % may be the effect or the level left; in short: as §3
Rattus norvegicus [10] = experiment: Decrease in peripheral blood lymphocyte count in Wistar rat at 10 mg/kg administered via oral gavage measured after 96 hrs; format: functional; design: scale not given: the % may be the effect or the level left; in short: as §3
Rattus norvegicus [11] = experiment: Decrease in peripheral blood lymphocyte count in Wistar rat at 10 mg/kg administered via oral gavage measured after 144 hrs; format: functional; design: scale not given: the % may be the effect or the level left; in short: as §3
[12] = Plasma concentration in Wistar rat at 10 mg/kg administered via oral gavage measured after 3 hrs by LC-MS/MS analysis; format: ADME, organism-based; in short: as §1
[13] = Plasma concentration in Wistar rat at 10 mg/kg administered via oral gavage measured after 6 hrs by LC-MS/MS analysis; format: ADME, organism-based; in short: as §1
[14] = Plasma concentration in Wistar rat at 10 mg/kg administered via oral gavage measured after 24 hrs by LC-MS/MS analysis; format: ADME, organism-based; in short: as §1
[15] = Plasma concentration in Wistar rat at 10 mg/kg administered via oral gavage measured after 96 hrs by LC-MS/MS analysis; format: ADME, organism-based; in short: as §1
[16] = biological target: Sphingosine 1-phosphate receptor 1 (Homo sapiens, UniProt P21453); experiment: Agonist activity at human recombinant S1PR1 expressed in CHO cell membranes incubated for 30 mins by [35S]GTPgammaS binding assay in presence of GDP; format: functional; in short: as §2
Sphingosine 1-phosphate receptor 1, sequence (P21453 whole entry): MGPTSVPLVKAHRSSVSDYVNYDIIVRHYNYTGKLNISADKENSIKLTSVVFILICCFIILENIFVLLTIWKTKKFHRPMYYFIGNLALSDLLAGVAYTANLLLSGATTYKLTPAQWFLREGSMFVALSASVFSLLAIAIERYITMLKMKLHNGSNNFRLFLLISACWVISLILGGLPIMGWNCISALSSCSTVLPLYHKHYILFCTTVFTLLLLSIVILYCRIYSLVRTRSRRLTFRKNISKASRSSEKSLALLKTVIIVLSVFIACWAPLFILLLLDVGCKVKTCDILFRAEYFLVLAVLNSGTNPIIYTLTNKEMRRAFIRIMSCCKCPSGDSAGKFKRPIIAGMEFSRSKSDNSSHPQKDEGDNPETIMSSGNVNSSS

Rattus norvegicus [17] = experiment: Decrease in peripheral blood lymphocyte count in Wistar rat at 10 mg/kg administered via oral gavage measured after 72 hrs; format: functional; design: scale not given: the % may be the effect or the level left; in short: as §3
[18] = Plasma concentration in Wistar rat at 10 mg/kg administered via oral gavage measured after 72 hrs by LC-MS/MS analysis; format: ADME, organism-based; in short: as §1
Rattus norvegicus [19] = experiment: Decrease in peripheral blood lymphocyte count in Wistar rat at 10 mg/kg administered via oral gavage measured after 48 hrs; format: functional; design: scale not given: the % may be the effect or the level left; in short: as §3

| Structure (SMILES) | concentration at 144 h [1] | Time (Rattus norvegicus [2]) | half-life [3] | Ratio [4] | Ratio [5] | EC50 [6] | Activity (Rattus norvegicus [7]) | Activity (Rattus norvegicus [8]) | Activity (Rattus norvegicus [9]) | Activity (Rattus norvegicus [10]) | Activity (Rattus norvegicus [11]) | concentration at 3 h [12] | concentration at 6 h [13] | concentration at 24 h [14] | concentration at 96 h [15] | EC50 [16] | Activity (Rattus norvegicus [17]) | concentration at 72 h [18] | Activity (Rattus norvegicus [19]) |
| --- | --- | --- | --- | --- | --- | --- | --- | --- | --- | --- | --- | --- | --- | --- | --- | --- | --- | --- | --- |
| CCc1cc(-c2noc(-c3cc(OC)nc(C4CCCC4)c3)n2)cc(C)c1OC[C@@H](O)CNC(=O)CO | 12 nM | 24 h | 18 h | 0.09 | 2.3 | 71 nM | 62% | 65% | 70% | 50% | 20% | 2050 nM | 1860 nM | 1070 nM | 68 nM | – | – | – | – |
| CCc1cc(-c2noc(-c3cc(C)nc(OC4CCCC4)c3)n2)cc(C)c1OC[C@@H](O)CNC(=O)CO | – | 24 h | 13 h | 0.12 | 7.5 | 190 nM | 69% | 66% | 74% | – | – | 2200 nM | 2040 nM | 790 nM | – | 1 nM | 43% | 67 nM | – |
| CCc1cc(-c2noc(-c3cc(CC(C)C)nc(OC)c3)n2)cc(C)c1OC[C@@H](O)CNC(=O)CO | – | 48 h | – | – | – | 27 nM | 57% | 59% | 66% | – | – | – | – | – | – | 0.3 nM | – | – | 59% |
